# Assay results as given in ChEMBL document CHEMBL4145448, “Broad activity of diphenyleneiodonium analogues against Mycobacterium tuberculosis, malaria parasites and bacterial pathogens” (Eur J Med Chem, 2018).
# Legend:
# [1] = tested on: Acinetobacter baumannii; assay: Antibacterial activity against Acinetobacter baumannii ATCC 19606 after 18 hrs by broth microdilution method; format: functional; conditions: ATCC 19606 = CIP 70.34 = JCM 6841, 18 h
# Procedure, shortened: (§1)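 Broth microdilution per CLSI in cation-adjusted Mueller-Hinton broth. 100 µL inoculum (~10^6 cfu/mL in CaMHB) mixed with 100 µL CaMHB containing compound, 0 to 128 µM. Incubated 18 h at 37 °C. MIC taken as the lowest concentration with no visible growth. Polymyxin B served as positive control. Isolates were stored at -80 °C in tryptone soy broth with 20% glycerol.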
# [2] = Selectivity index, ratio of CC50 for human HepG2 cells in presence of 1% FBS to MIC for Acinetobacter baumannii ATCC 17978 col10; format: toxicity; conditions: read-out: Selectivity Index
# [3] = tested on: Klebsiella pneumoniae; assay: Antibacterial activity against Klebsiella pneumoniae isolate M320445 after 18 hrs by broth microdilution method; format: functional; conditions: isolate M320445, 18 h; procedure, shortened: as §1
# [4] = Selectivity index, ratio of CC50 for human HepG2 cells in presence of 1% FBS to MIC for Klebsiella pneumoniae ATCC 13883; format: toxicity; conditions: read-out: Selectivity Index
# [5] = Selectivity index, ratio of CC50 for human HepG2 cells in presence of 1% FBS to MIC for Acinetobacter baumannii isolate 07AC-336; format: toxicity; conditions: read-out: Selectivity Index
# [6] = tested on: Acinetobacter baumannii; assay: Antibacterial activity against Acinetobacter baumannii isolate 246-01-C after 18 hrs by broth microdilution method; format: functional; procedure, shortened: as §1
# [7] = Selectivity index, ratio of CC50 for human HepG2 cells in presence of 1% FBS to MIC for vancomycin-resistant Enterococcus faecium ATCC 700221; format: toxicity; conditions: read-out: Selectivity Index
# Procedure, shortened: (§2)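 Selectivity index is CC50 (1% FBS) divided by MIC. […] They then got compound at 300 to 0.14 µM (3-fold steps) for 24 h at 37 °C, 5% CO2. Resazurin (10 µM, 2 h) was read at ex/em 560/590 in duplicate wells. For MIC, CLSI broth microdilution was run in CaMHB with ~10^6 cfu/mL inoculum and 0–128 µM compound.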
# [8] = Selectivity index, ratio of CC50 for human HepG2 cells in presence of 1% FBS to MIC for Acinetobacter baumannii ATCC 19606 col10; format: toxicity; conditions: read-out: Selectivity Index
# [9] = Selectivity index, ratio of CC50 for human HepG2 cells in presence of 1% FBS to MIC for Klebsiella pneumoniae isolate 1; format: toxicity; conditions: read-out: Selectivity Index
# [10] = tested on: Acinetobacter baumannii; assay: Antibacterial activity against Acinetobacter baumannii ATCC 17978 col10 after 18 hrs by broth microdilution method; format: functional; conditions: ATCC 17978 col10, 18 h; procedure, shortened: as §1
# [11] = tested on: Staphylococcus aureus; assay: Antibacterial activity against vancomycin-resistant Staphylococcus aureus ATCC 700699 after 18 hrs by broth microdilution method; format: functional; conditions: ATCC 700699, 18 h; procedure, shortened: as §1
# [12] = tested on: Pseudomonas aeruginosa; assay: Antibacterial activity against Pseudomonas aeruginosa isolate M146201 after 18 hrs by broth microdilution method; format: functional; conditions: isolate M146201, 18 h; procedure, shortened: as §1
# [13] = tested on: Enterococcus faecium; assay: Antibacterial activity against vancomycin-resistant Enterococcus faecium ATCC 700221 after 18 hrs by broth microdilution method; format: functional; conditions: ATCC 700221, 18 h; procedure, shortened: as §1
# [14] = Selectivity index, ratio of CC50 for human HepG2 cells in presence of 1% FBS to MIC for Klebsiella pneumoniae isolate 224-11-C; format: toxicity; conditions: read-out: Selectivity Index
# [15] = tested on: Staphylococcus aureus; assay: Antibacterial activity against methicillin-resistant Staphylococcus aureus ATCC 43300 after 18 hrs by broth microdilution method; format: functional; conditions: ATCC 43300, 18 h; procedure, shortened: as §1
# [16] = Selectivity index, ratio of CC50 for human HepG2 cells in presence of 1% FBS to MIC for Pseudomonas aeruginosa ATCC 27853; format: toxicity; conditions: read-out: Selectivity Index; procedure, shortened: as §2
# [17] = Selectivity index, ratio of CC50 for human HepG2 cells in presence of 1% FBS to MIC for Acinetobacter baumannii ATCC 19606; format: toxicity; conditions: read-out: Selectivity Index
# [18] = Selectivity index, ratio of CC50 for human HepG2 cells in presence of 1% FBS to MIC for vancomycin-intermediate Staphylococcus aureus ATCC 700698; format: toxicity; conditions: read-out: Selectivity Index; procedure, shortened: as §2
# [19] = tested on: Acinetobacter baumannii; assay: Antibacterial activity against Acinetobacter baumannii isolate 07AC-336 after 18 hrs by broth microdilution method; format: functional; conditions: isolate 07AC-336, 18 h; procedure, shortened: as §1
# [20] = tested on: Klebsiella pneumoniae; assay: Antibacterial activity against Klebsiella pneumoniae isolate 248-33-D after 18 hrs by broth microdilution method; format: functional; procedure, shortened: as §1
# [21] = tested on: Acinetobacter baumannii; assay: Antibacterial activity against Acinetobacter baumannii ATCC 17978 after 18 hrs by broth microdilution method; format: functional; conditions: ATCC 17978, 18 h; procedure, shortened: as §1
# [22] = Selectivity index, ratio of CC50 for human HepG2 cells in presence of 1% FBS to MIC for Escherichia coli N11281; format: toxicity; conditions: read-out: Selectivity Index
# [23] = tested on: Escherichia coli; assay: Antibacterial activity against Escherichia coli N4149 after 18 hrs by broth microdilution method; format: functional; conditions: N4149, 18 h; procedure, shortened: as §1
# [24] = tested on: Pseudomonas aeruginosa; assay: Antibacterial activity against Pseudomonas aeruginosa QLD PSA 1 after 18 hrs by broth microdilution method; format: functional; conditions: QLD PSA 1, 18 h; procedure, shortened: as §1
# [25] = tested on: Staphylococcus aureus; assay: Antibacterial activity against vancomycin-intermediate Staphylococcus aureus ATCC 700698 after 18 hrs by broth microdilution method; format: functional; conditions: ATCC 700698, 18 h; procedure, shortened: as §1
# [26] = Selectivity index, ratio of CC50 for human HepG2 cells in presence of 1% FBS to MIC for Acinetobacter baumannii ATCC 17978; format: toxicity; conditions: read-out: Selectivity Index
# [27] = tested on: Pseudomonas aeruginosa; assay: Antibacterial activity against Pseudomonas aeruginosa isolate 18878B klon 1 after 18 hrs by broth microdilution method; format: functional; conditions: isolate 18878B klon 1, 18 h; procedure, shortened: as §1
# [28] = Selectivity index, ratio of CC50 for human HepG2 cells in presence of 1% FBS to MIC for Escherichia coli N2381; format: toxicity; conditions: read-out: Selectivity Index
# [29] = Selectivity index, ratio of CC50 for human HepG2 cells in presence of 1% FBS to MIC for vancomycin-resistant Staphylococcus aureus ATCC 700699; format: toxicity; conditions: read-out: Selectivity Index; procedure, shortened: as §2
# [30] = Selectivity index, ratio of CC50 for human HepG2 cells in presence of 1% FBS to MIC for Pseudomonas aeruginosa QLD PSA 1; format: toxicity; conditions: read-out: Selectivity Index; procedure, shortened: as §2
# [31] = tested on: Acinetobacter baumannii; assay: Antibacterial activity against Acinetobacter baumannii ATCC 19606 col10 after 18 hrs by broth microdilution method; format: functional; conditions: ATCC 19606 = CIP 70.34 = JCM 6841 col10, 18 h; procedure, shortened: as §1
# [32] = Selectivity index, ratio of CC50 for human HepG2 cells in presence of 1% FBS to MIC for Klebsiella pneumoniae isolate M320445; format: toxicity; conditions: read-out: Selectivity Index
# [33] = tested on: Mycobacterium tuberculosis; assay: Antimycobacterial activity against Mycobacterium tuberculosis H37Rv ATCC 25618 after 7 days by resazurin dye based assay; format: functional; conditions: H37Rv ATCC 25618, 168 h
# Procedure, shortened: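 H37Rv grown at 37 °C in 7H9 with 10% ADC, 0.5% glycerol and 0.02% tyloxapol. Compounds serially diluted in water, 0 to 10 µM, in triplicate. Culture adjusted to OD600 0.001 and incubated 7 days at 37 °C. Resazurin (0.05% w/v) added for 4-24 h and fluorescence read at 590 nm. MIC is the lowest concentration giving complete growth inhibition versus untreated. Rifampicin served as control.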
# [34] = tested on: Klebsiella pneumoniae; assay: Antibacterial activity against Klebsiella pneumoniae isolate 1 after 18 hrs by broth microdilution method; format: functional; conditions: isolate 1, 18 h; procedure, shortened: as §1
SMILES,MIC [1],selectivity ratio [2],MIC [3],selectivity ratio [4],selectivity ratio [5],MIC [6],selectivity ratio [7],selectivity ratio [8],selectivity ratio [9],MIC [10],MIC [11],MIC [12],MIC [13],selectivity ratio [14],MIC [15],selectivity ratio [16],selectivity ratio [17],selectivity ratio [18],MIC [19],MIC [20],also measured
Clc1ccc2c(c1)[I+]c1ccccc1-2,2.2 µM,< 4.1,8.7 µM,0.13,0.51,2.2 µM,1,1,0.06,< 0.27 µM,2.2 µM,2.2 µM,1.1 µM,0.06,2.2 µM,0.13,0.51,0.51,2.2 µM,17 µM,MIC [21]: 0.54 µM; selectivity ratio [22]: 0.26; MIC [23]: 8.7 µM; MIC [24]: 2.2 µM; MIC [25]: 2.2 µM; selectivity ratio [26]: 2; MIC [27]: 0.54 µM; selectivity ratio [28]: 0.13; selectivity ratio [29]: 0.51; selectivity ratio [30]: 0.51; MIC [31]: 1.1 µM; selectivity ratio [32]: 0.13; MIC [33]: 0.28 µM; MIC [34]: 17 µM
Fc1ccc2c(c1)-c1ccccc1[I+]2,4.5 µM,2,18 µM,0.67,1.3,4.5 µM,2.7,5.3,0.33,0.56 µM,9.1 µM,4.5 µM,4.5 µM,0.33,4.5 µM,0.67,2.7,0.67,9.1 µM,18 µM,MIC [21]: 2.2 µM; selectivity ratio [22]: 0.67; MIC [23]: 36 µM; MIC [24]: 18 µM; MIC [25]: 18 µM; selectivity ratio [26]: 5.3; MIC [27]: 2.2 µM; selectivity ratio [28]: 0.67; selectivity ratio [29]: 1.3; selectivity ratio [30]: 0.67; MIC [31]: 2.2 µM; selectivity ratio [32]: 0.67; MIC [33]: 0.29 µM; MIC [34]: 36 µM
Fc1cccc2c1-c1ccccc1[I+]2,0.56 µM,< 16,9 µM,1,4.1,< 0.28 µM,8.2,8.2,0.51,< 0.28 µM,2.2 µM,1.1 µM,0.56 µM,0.51,2.2 µM,2.1,8.2,2.1,1.1 µM,9 µM,MIC [21]: 0.56 µM; selectivity ratio [22]: 1; MIC [23]: 1.1 µM; MIC [24]: 4.5 µM; MIC [25]: 2.2 µM; selectivity ratio [26]: 8.2; MIC [27]: < 0.28 µM; selectivity ratio [28]: 4.2; selectivity ratio [29]: 2.1; selectivity ratio [30]: 1; MIC [31]: 0.56 µM; selectivity ratio [32]: 0.51; MIC [33]: 0.29 µM; MIC [34]: 9 µM
Cc1cccc2c1-c1ccccc1[I+]2,2.3 µM,4.6,36 µM,0.14,1.2,2.3 µM,1.2,1.2,0.04,0.57 µM,36 µM,2.3 µM,2.3 µM,> 0.04,36 µM,0.14,1.2,0.07,2.2 µM,> 72 µM,MIC [21]: 1.1 µM; selectivity ratio [22]: 0.14; MIC [23]: > 72 µM; MIC [24]: 4.5 µM; MIC [25]: 36 µM; selectivity ratio [26]: 2.3; MIC [27]: 1.1 µM; selectivity ratio [28]: 0.14; selectivity ratio [29]: 0.07; selectivity ratio [30]: 0.58; MIC [31]: 2.3 µM; selectivity ratio [32]: 0.07; MIC [33]: 0.14 µM; MIC [34]: 72 µM
